Calls of active or inactive are those of the source. The calls are words filed in the database; no cut-off is given here.
Assays:
[1] = Clearance in Beagle dog at 240 mg/kg, po dosed for 14 days by LC/MS/MS method; format: ADME, organism-based, Canis lupus familiaris; set-up: dose 240 mg/kg, route oral; details: in vivo
In short: (§1)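 Beagle dogs (n = 6) dosed by oral gavage at 240 mg/kg daily for 14 consecutive days. Blood taken predose and at 0.25–24 h on days 1 and 14, plasma stored at −20 °C, analysed by validated LC/MS/MS. Half-life and AUC by model-independent methods; Cmax and MRT read from concentration–time data.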

BT-474 [2] = experiment: Induction of cell cycle arrest in human BT474 cells assessed as accumulation at S phase at 10 uM incubated for 12 hrs by propidium iodide staining based flow cytometry (reference value: 19%); format: functional
[3] = biological target: T1, Platelet-derived growth factor receptor beta (Homo sapiens, UniProt P09619); details: U-87MG ATCC, 0.001 to 1 uM
T1 sequence (P09619 whole entry): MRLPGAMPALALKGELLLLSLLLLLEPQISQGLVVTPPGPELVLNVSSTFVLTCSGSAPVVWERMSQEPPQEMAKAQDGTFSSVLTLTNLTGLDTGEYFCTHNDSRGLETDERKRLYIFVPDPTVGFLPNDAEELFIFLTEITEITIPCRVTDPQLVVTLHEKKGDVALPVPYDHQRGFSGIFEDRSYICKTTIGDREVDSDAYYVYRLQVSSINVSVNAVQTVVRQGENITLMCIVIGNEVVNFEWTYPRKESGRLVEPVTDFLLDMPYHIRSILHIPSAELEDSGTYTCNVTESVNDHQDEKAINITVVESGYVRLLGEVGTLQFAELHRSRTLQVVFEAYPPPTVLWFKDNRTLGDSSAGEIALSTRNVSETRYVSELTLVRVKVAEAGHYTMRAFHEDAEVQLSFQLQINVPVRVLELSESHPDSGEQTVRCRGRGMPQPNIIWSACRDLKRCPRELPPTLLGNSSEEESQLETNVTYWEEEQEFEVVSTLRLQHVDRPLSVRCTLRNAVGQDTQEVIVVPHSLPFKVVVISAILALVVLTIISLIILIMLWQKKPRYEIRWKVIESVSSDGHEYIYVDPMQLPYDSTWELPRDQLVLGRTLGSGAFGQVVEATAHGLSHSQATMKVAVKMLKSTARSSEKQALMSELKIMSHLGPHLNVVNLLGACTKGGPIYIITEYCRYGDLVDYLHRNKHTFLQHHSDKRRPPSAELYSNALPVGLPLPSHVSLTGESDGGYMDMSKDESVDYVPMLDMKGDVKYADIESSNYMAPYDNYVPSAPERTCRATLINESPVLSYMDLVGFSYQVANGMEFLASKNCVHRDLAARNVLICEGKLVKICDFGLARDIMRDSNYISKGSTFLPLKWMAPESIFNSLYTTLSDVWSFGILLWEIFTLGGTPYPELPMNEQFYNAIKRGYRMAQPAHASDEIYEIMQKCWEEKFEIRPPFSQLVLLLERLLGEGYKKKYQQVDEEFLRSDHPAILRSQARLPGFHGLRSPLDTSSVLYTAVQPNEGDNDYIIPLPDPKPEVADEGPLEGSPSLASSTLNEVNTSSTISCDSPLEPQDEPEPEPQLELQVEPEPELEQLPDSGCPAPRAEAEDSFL

Mus musculus [4] = experiment: Toxicity in human Calu3 cells xenografted BALB/cA mouse assessed as body weight loss at 200 mg/kg, po measured every other day for 21 days; format: organism-based, Calu-3; set-up: dose 200 mg/kg, route oral; details: in vivo, 504 h
In short: (§2)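 Female BALB/cA nude mice, 6–7 weeks old, implanted s.c. on the mid-right flank with 2×10^6 Calu-3 cells in 0.2 ml PBS. At 60–150 mm³ tumour volume, mice randomised into six per treatment group (twelve vehicle controls). Oral dosing in 0.5% CMC aqueous solution with 0.1% Tween-80. Body weight recorded every other day for 21 d.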

[5] = biological target: T2, Epidermal growth factor receptor (Homo sapiens, UniProt P00533); experiment: Inhibition of HER1 (unknown origin) assessed as reduction in autophosphorylation by ELISA method
T2 sequence (P00533 whole entry): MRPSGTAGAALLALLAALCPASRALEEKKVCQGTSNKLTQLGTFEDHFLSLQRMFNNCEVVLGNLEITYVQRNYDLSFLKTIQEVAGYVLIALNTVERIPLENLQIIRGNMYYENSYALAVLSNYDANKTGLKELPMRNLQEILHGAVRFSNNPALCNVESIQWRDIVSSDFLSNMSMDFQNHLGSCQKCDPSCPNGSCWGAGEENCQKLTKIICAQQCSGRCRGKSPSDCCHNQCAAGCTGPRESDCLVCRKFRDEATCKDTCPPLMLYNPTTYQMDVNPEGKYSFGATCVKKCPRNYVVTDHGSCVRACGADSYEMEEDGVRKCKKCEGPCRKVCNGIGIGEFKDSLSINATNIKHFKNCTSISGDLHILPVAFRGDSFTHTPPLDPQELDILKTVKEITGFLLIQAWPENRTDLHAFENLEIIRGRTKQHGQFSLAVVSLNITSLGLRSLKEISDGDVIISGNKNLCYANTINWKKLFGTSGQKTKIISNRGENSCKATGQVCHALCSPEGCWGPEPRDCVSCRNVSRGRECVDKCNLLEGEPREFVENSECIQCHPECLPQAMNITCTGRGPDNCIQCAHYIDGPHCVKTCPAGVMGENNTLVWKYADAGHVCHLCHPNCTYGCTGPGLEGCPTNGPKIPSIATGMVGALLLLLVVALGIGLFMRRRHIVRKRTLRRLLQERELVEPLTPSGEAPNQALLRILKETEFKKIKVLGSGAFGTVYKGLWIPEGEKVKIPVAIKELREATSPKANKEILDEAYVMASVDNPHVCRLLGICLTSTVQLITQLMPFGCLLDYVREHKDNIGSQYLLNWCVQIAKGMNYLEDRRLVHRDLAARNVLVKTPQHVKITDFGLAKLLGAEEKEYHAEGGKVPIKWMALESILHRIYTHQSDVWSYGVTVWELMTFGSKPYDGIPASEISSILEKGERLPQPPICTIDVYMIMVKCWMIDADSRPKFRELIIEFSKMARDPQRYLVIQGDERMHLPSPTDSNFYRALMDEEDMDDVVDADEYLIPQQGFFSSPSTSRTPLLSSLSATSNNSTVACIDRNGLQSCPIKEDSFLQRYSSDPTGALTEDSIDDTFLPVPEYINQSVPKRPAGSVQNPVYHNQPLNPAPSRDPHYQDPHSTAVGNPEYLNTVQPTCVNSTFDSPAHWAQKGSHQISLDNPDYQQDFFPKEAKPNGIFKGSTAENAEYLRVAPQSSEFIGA

cells = details: Homo sapiens, Calu-3, 72 h
[6] = biological target: T2, Epidermal growth factor receptor; details: A-431, 0.001 to 1 uM
Mus musculus [7] = experiment: Toxicity in human Calu3 cells xenografted BALB/cA mouse assessed as body weight loss at 100 mg/kg, po measured every other day for 21 days; format: organism-based, Calu-3; set-up: dose 100 mg/kg, route oral; details: in vivo, 504 h; in short: as §2
[8] = biological target: T1, Platelet-derived growth factor receptor beta; experiment: Inhibition of PDGFRbeta (unknown origin) by ELISA method
In short: (§3)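 Phosphotyrosine ELISA with purified kinase (20 ng) and 5 µM ATP in buffer (50 mM HEPES pH 7.4, 20 mM MgCl2, 0.1 mM MnCl2, 0.2 mM Na3VO4, 1 mM DTT), 1 h at 37 °C, DMSO ≤1%. Detection by PY99 antibody, then HRP anti-mouse IgG with o-phenylenediamine, A490. IC50 by Logit from at least three independent tests.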

BT-474 [9] = experiment: Cytotoxicity against human BT474 cells assessed as inhibition of cell growth after 72 hrs by sulforhodamine B assay; format: functional, cell-based; details: BT-474, 72 h
In short: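 Cells grown in RPMI-1640 with 5% FBS and plated at 5.0×10^4/ml. Next day exposed to 0.5–5000 ng/ml for 3 days. Survival read by sulforhodamine B staining. IC50 taken from growth curves; mean of at least three determinations.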

[10] = Antitumor activity against human Calu3 cells xenografted in BALB/cA mouse assessed as tumor growth inhibition at 100 mg/kg, po; format: functional; details: Calu-3, read-out: TGI
In short: (§4)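 Female BALB/cA nude mice, 6–7 weeks old, implanted s.c. on midright side with 2×10^6 Calu-3 cells in 0.2 ml PBS. Grouped at 60–150 mm³ tumour volume (6 per treated group, 12 vehicle). Oral dosing in 0.5% CMC with 0.1% Tween-80. Caliper volume = L×W²×0.5; inhibition = (1 − T/C)×100% on relative tumour volume; weight tracked for 21 d.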

[11] = biological target: T2, Epidermal growth factor receptor; details: A-431, 0.001 to 1 uM; remark: listed apart in the source
BT-474 [12] = experiment: Induction of cell cycle arrest in human BT474 cells assessed as accumulation at G2/M phase at 1 uM incubated for 12 hrs by propidium iodide staining based flow cytometry (reference value: 14%); format: functional
BT-474 [13] = experiment: Induction of apoptosis in human BT474 cells at 0.01 uM incubated for 12 hrs by propidium iodide staining based flow cytometry (reference value: 1%); format: functional
[14] = AUC (0 to infinity) in Beagle dog at 240 mg/kg, po dosed for 14 days by LC/MS/MS method; format: ADME, organism-based, Canis lupus familiaris; set-up: time infinity, dose 240 mg/kg, route oral; details: plasma; in short: as §1
BT-474 [15] = experiment: Induction of cell cycle arrest in human BT474 cells assessed as accumulation at G2/M phase at 0.1 uM incubated for 12 hrs by propidium iodide staining based flow cytometry (reference value: 14%); format: functional
[16] = biological target: T3, Receptor tyrosine-protein kinase erbB-2 (Homo sapiens, UniProt P04626); details: BT-474, 0.001 to 1 uM
T3 sequence (P04626 whole entry): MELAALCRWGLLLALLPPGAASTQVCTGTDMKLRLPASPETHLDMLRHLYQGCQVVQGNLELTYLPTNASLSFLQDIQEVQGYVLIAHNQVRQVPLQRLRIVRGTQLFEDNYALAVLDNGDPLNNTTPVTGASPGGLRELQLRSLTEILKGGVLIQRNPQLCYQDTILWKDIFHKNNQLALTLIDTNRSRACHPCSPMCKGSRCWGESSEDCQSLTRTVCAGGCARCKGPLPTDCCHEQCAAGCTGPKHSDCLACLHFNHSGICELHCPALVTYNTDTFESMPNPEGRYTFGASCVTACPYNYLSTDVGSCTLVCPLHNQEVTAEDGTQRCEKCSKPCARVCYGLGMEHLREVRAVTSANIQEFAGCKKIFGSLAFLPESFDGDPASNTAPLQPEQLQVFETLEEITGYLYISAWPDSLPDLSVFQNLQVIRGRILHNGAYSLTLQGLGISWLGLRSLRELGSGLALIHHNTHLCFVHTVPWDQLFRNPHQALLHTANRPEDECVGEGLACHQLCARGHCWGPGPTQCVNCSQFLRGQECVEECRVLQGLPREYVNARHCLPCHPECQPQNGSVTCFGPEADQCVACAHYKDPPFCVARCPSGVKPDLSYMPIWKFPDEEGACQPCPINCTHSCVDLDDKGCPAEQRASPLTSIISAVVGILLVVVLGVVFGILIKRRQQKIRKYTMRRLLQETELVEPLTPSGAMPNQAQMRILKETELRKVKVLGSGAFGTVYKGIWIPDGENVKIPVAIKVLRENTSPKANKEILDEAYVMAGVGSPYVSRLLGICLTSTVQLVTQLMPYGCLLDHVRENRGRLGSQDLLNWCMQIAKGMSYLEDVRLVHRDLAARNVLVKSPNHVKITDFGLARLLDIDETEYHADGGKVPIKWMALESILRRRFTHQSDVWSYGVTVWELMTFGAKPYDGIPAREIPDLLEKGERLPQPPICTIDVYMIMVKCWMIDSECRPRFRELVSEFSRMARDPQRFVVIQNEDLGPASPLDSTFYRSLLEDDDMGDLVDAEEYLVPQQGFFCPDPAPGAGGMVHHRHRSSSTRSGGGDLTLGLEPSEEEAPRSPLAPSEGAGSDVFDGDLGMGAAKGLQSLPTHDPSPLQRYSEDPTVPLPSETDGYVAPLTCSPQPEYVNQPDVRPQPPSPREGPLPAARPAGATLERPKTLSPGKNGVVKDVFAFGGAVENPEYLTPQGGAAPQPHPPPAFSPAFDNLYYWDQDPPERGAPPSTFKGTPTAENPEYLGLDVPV

NCI-H460 = experiment: cells; details: Homo sapiens, NCI-H460, 72 h
BT-474 [17] = experiment: Induction of cell cycle arrest in human BT474 cells assessed as accumulation at G2/M phase at 10 uM incubated for 12 hrs by propidium iodide staining based flow cytometry (reference value: 14%); format: functional
[18] = Elimination half life in Beagle dog at 240 mg/kg, po dosed for 14 days by LC/MS/MS method; format: ADME, organism-based, Canis lupus familiaris; set-up: dose 240 mg/kg, route oral; details: in vivo, read-out: beta t1/2 (converted); in short: as §1
BT-474 [19] = experiment: Induction of cell cycle arrest in human BT474 cells assessed as accumulation at G2/M phase at 0.001 uM incubated for 12 hrs by propidium iodide staining based flow cytometry (reference value: 14%); format: functional
[20] = biological target: T3, Receptor tyrosine-protein kinase erbB-2; details: BT-474, 0.001 to 1 uM; remark: listed apart in the source
[21] = Antitumor activity against human Calu3 cells xenografted in BALB/cA mouse assessed as tumor growth inhibition at 200 mg/kg, po; format: functional; details: Calu-3, read-out: TGI; in short: as §4
BT-474 [22] = experiment: Induction of cell cycle arrest in human BT474 cells assessed as accumulation at S phase at 0.01 uM incubated for 12 hrs by propidium iodide staining based flow cytometry (reference value: 19%); format: functional
[23] = biological target: T3, Receptor tyrosine-protein kinase erbB-2; details: BT-474, 0.001 to 1 uM; remark: listed apart in the source
BT-474 [24] = experiment: Induction of cell cycle arrest in human BT474 cells assessed as accumulation at S phase at 1 uM incubated for 12 hrs by propidium iodide staining based flow cytometry (reference value: 19%); format: functional
[25] = biological target: Mast/stem cell growth factor receptor Kit (Homo sapiens, UniProt P10721); experiment: Inhibition of c-KIT phosphorylation (unknown origin) expressed in human NCI-H526 cells at 0.001 to 1 uM incubated for 2 hrs by Western blot method; format: cell-based
Mast/stem cell growth factor receptor Kit, sequence (P10721 whole entry): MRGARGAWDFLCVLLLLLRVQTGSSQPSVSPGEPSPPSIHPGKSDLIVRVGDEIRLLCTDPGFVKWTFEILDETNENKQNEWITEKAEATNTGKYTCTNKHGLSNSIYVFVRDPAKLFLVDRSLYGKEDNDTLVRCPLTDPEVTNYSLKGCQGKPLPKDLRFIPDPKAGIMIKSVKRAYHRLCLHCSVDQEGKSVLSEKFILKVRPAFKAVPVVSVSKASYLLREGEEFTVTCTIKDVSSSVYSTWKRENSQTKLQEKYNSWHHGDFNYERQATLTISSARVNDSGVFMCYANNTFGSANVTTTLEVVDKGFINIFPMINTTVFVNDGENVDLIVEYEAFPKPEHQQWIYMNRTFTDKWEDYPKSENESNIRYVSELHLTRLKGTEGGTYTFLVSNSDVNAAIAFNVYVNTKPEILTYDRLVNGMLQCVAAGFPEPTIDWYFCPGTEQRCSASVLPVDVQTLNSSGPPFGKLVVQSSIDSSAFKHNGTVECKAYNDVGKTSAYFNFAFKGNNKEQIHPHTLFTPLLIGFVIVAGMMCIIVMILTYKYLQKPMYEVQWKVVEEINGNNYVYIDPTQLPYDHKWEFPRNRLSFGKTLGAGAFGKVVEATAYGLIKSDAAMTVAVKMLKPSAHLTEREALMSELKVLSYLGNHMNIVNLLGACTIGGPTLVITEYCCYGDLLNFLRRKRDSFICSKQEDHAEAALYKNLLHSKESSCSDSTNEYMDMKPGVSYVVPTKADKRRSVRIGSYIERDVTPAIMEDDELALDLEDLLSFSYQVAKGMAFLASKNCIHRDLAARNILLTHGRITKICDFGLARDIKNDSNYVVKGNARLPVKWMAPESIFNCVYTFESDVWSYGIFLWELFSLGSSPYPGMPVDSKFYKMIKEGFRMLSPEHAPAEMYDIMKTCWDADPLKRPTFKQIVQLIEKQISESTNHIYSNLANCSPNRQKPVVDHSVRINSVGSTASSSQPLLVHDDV
In short: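 Cells grown to half-confluence and serum-starved 24 h, then treated 2 h at 0.001, 0.01, 0.1 and 1 µM. Afterwards stimulated at 37 °C with 20 ng/ml SCF-1, PDGF-BB or VEGF as appropriate to the receptor. Phosphorylation assessed by western blot.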

[26] = biological target: T3, Receptor tyrosine-protein kinase erbB-2; experiment: Inhibition of HER2 (unknown origin) assessed as reduction in autophosphorylation by ELISA method; in short: as §3

CN(C)[C@H](CS(C)(=O)=O)c1ccc(-c2ccc3ncnc(Nc4ccc(OCc5cccc(F)c5)c(Cl)c4)c3c2)o1
CL/F [1]: 432 mL/min | Activity (BT-474 [2]): 8% | inhibition [3]: inactive | Activity (Mus musculus [4]): Non-toxic | IC50 [5]: 4.1 nM | IC50 (cells): 230 nM | inhibition [6]: Dose-dependent effect | Activity (Mus musculus [7]): Non-toxic | IC50 [8]: > 200000 nM | IC50 (BT-474 [9]): 28.8 nM | inhibition in vivo at 100 mg/kg [10]: 68% | inhibition [11]: Dose-dependent effect | Activity (BT-474 [12]): 12% | Activity (BT-474 [13]): 1% | AUC(0-inf) [14]: 30600 ng·h/mL | Activity (BT-474 [15]): 11% | inhibition [16]: Dose-dependent effect | IC50 (NCI-H460): > 100000 nM | Activity (BT-474 [17]): 12% | half-life [18]: 4.8 h | Activity (BT-474 [19]): 14% | inhibition [20]: Dose-dependent effect | inhibition in vivo at 200 mg/kg [21]: 83% | Activity (BT-474 [22]): 9% | inhibition [23]: Dose-dependent effect | Activity (BT-474 [24]): 6% | inhibition [25]: inactive | IC50 [26]: 0.5 nM

Source: ChEMBL document CHEMBL3352165 (Eur J Med Chem, 2014)
